# Measurements as given in ChEMBL document CHEMBL1212904, “Discovery of pyrrole-indoline-2-ones as Aurora kinase inhibitors with a different inhibition profile” (J Med Chem, 2010).
# Calls of active or inactive are those of the source. No cut-off for these calls is given here.
# How the values were obtained:
# [1] = system: HCT-116; experiment: Antiproliferative activity against human HCT116 cells after 72 hrs by [3H]thymidine incorporation assay; format: functional, cell-based
# [2] = system: HT-29; experiment: Antiproliferative activity against human HT-29 cells after 72 hrs by cell titer 96 assay; format: functional, cell-based; details: HT-29, 72 h
# [3] = target: T1, Aurora kinase A (Homo sapiens) (UniProt O14965); experiment: Inhibition of aurora A in human HCT116 cells assessed as reduction of phosphorylated histone H3 at ser10 level measured at 10 uM after 3 hrs by Western blot analysis; format: cell-based; details: HCT-116
# T1 sequence (whole entry): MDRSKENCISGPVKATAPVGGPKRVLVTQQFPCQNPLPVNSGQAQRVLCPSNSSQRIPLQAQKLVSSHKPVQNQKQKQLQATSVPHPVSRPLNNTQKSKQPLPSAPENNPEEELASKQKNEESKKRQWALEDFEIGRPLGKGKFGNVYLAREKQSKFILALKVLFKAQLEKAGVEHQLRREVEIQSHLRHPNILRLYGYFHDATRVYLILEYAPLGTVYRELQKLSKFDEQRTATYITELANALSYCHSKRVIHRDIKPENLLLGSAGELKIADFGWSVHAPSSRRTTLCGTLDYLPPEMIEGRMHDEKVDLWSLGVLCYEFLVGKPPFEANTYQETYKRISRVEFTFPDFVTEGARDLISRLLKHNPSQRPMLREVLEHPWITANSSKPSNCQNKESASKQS
# Procedure, shortened: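 HCT-116 cells were synchronized at G2/M with 200 ng/mL nocodazole for 17 h, then given inhibitor for a further 3.0 h. Cells were PBS-washed, boiled in 2× SDS sample buffer, and run on SDS-PAGE with immunoblotting. Rabbit antibodies detected pT288 Aurora A, total Aurora A, pS10 histone H3 and total H3; β-actin served as loading control.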
# [4] = target: Tyrosine-protein kinase ABL1 (Homo sapiens) (UniProt P00519); experiment: Inhibition of ABL1 at 1 uM by radiometric method
# [5] = target: ALK tyrosine kinase receptor (Homo sapiens) (UniProt Q9UM73); experiment: Inhibition of ALK at 1 uM by radiometric method
# [6] = target: Cyclin-dependent kinase 2/cyclin A (Homo sapiens) (UniProt P24941+P20248+P78396); experiment: Inhibition of CDK2/cyclinA at 1 uM by radiometric method; format: protein-complex assay
# [7] = target: Serine/threonine-protein kinase Chk1 (Homo sapiens) (UniProt O14757); experiment: Inhibition of CHK1 at 1 uM by radiometric method
# [8] = Inhibition of CHK2 at 1 uM by radiometric method
# [9] = target: Epidermal growth factor receptor (Homo sapiens) (UniProt P00533); experiment: Inhibition of EGFR at 1 uM by radiometric method
# Epidermal growth factor receptor (Homo sapiens), sequence (P00533 whole entry): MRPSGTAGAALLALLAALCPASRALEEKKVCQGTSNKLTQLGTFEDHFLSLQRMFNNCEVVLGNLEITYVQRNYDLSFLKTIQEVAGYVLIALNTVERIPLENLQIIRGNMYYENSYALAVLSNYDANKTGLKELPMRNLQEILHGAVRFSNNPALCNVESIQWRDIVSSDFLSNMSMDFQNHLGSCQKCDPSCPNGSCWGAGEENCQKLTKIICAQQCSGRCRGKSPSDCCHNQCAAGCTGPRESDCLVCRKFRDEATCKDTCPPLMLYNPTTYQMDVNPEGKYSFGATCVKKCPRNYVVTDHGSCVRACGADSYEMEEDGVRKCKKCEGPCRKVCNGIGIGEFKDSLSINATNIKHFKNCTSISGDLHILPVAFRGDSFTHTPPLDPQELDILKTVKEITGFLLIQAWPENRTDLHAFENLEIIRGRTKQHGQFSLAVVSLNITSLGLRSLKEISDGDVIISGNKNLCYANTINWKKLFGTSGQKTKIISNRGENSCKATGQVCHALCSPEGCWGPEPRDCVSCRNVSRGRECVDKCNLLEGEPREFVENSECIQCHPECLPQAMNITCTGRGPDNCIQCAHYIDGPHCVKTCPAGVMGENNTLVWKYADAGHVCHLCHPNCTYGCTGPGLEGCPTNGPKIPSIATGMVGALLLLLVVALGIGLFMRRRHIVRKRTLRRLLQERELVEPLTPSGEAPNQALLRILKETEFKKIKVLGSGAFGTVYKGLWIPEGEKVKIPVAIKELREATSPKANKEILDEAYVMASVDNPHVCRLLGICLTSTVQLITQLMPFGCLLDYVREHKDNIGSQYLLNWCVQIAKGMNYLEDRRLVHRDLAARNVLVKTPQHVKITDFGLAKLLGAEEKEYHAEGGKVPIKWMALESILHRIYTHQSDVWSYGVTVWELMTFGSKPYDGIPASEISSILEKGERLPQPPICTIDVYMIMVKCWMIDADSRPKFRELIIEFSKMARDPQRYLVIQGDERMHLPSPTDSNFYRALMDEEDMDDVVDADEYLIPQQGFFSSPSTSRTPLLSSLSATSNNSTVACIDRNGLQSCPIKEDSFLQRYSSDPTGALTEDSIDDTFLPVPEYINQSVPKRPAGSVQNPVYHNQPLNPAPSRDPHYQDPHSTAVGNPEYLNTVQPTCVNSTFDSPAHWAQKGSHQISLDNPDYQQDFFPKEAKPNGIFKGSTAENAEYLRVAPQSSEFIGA
# [10] = target: Fibroblast growth factor receptor 1 (Homo sapiens) (UniProt P11362); experiment: Inhibition of FGFR1 at 1 uM by radiometric method
# [11] = target: Insulin-like growth factor 1 receptor (Homo sapiens) (UniProt P08069); experiment: Inhibition of IGF1R at 1 uM by radiometric method
# [12] = target: Mitogen-activated protein kinase 14 (Homo sapiens) (UniProt Q16539); experiment: Inhibition of MAPK14 at 1 uM by radiometric method
# [13] = target: PI3K p110 beta/p85 alpha (Homo sapiens) (UniProt P27986+P42338); experiment: Inhibition of PI3K (p110beta/p85-alpha) at 1 uM by radiometric method; format: protein-complex assay
# PI3K p110 beta/p85 alpha (Homo sapiens), sequence (P27986 2-724 limits assumed): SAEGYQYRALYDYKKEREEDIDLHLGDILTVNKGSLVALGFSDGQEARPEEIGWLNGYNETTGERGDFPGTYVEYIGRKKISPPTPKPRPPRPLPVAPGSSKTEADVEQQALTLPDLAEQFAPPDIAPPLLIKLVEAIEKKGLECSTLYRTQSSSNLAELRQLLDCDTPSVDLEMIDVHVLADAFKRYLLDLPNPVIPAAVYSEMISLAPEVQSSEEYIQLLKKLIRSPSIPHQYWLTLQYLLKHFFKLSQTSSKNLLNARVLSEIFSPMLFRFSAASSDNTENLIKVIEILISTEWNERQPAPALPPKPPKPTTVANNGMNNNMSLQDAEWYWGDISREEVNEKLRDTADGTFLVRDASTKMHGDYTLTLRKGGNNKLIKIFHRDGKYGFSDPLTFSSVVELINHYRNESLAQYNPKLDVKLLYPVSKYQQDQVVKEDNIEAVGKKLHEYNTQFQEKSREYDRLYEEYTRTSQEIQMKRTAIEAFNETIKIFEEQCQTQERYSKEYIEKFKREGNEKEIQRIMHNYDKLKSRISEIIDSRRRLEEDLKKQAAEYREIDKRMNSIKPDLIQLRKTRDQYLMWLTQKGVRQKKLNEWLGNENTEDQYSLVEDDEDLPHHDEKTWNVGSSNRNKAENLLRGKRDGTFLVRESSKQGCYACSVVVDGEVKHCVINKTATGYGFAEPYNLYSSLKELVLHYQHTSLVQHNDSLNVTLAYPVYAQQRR
# PI3K p110 beta/p85 alpha (Homo sapiens), sequence (P42338 whole entry partner): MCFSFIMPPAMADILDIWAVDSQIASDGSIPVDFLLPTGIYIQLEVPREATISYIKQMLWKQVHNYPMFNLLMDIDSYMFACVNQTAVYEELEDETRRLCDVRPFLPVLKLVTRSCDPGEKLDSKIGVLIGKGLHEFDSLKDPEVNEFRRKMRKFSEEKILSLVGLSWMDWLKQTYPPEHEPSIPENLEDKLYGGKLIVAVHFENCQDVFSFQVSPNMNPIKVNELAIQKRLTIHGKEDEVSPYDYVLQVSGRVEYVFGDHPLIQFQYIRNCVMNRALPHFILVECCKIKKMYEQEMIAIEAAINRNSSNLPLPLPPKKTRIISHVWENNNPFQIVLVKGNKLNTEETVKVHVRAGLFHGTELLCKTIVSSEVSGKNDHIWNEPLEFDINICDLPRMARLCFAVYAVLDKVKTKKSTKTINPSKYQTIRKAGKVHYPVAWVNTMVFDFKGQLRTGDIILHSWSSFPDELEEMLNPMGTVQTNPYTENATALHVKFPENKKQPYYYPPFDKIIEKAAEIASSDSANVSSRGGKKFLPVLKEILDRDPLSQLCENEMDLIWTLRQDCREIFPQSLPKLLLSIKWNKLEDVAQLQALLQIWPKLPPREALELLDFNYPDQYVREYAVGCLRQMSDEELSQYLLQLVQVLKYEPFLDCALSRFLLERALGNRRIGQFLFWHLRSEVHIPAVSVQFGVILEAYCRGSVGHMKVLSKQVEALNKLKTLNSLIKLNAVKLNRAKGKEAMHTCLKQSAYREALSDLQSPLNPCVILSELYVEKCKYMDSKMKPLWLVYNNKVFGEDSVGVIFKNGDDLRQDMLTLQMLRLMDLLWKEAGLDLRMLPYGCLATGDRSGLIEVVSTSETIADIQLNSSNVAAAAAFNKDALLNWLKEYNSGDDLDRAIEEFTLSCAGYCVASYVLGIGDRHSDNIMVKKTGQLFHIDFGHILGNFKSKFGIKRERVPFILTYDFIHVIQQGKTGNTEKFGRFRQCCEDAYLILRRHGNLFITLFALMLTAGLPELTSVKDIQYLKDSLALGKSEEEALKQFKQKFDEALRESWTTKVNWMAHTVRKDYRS
# [14] = target: Serine/threonine-protein kinase mTOR (Homo sapiens) (UniProt P42345); experiment: Inhibition of mTOR at 1 uM by radiometric method
# [15] = target: Macrophage colony-stimulating factor 1 receptor (Homo sapiens, UniProt P07333); details: 1 uM
# [16] = target: 3-phosphoinositide-dependent protein kinase 1 (Homo sapiens) (UniProt O15530); experiment: Inhibition of PDK1 at 1 uM by radiometric method
# 3-phosphoinositide-dependent protein kinase 1 (Homo sapiens), sequence (O15530 whole entry, looked up): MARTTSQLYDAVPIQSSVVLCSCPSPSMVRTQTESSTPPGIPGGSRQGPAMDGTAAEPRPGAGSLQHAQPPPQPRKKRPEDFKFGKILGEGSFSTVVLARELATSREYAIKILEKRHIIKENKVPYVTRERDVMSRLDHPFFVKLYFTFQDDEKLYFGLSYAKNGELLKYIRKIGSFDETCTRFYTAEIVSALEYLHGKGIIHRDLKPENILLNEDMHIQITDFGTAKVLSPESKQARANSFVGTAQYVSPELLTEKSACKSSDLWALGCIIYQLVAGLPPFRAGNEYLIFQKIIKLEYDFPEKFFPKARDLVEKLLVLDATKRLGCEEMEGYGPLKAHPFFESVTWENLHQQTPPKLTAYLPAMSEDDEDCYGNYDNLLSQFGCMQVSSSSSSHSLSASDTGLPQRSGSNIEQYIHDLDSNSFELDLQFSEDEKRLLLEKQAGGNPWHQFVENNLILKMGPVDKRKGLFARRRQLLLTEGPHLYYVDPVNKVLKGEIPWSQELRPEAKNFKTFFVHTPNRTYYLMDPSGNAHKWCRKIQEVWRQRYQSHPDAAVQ
# [17] = target: Tyrosine-protein kinase Lck (Homo sapiens) (UniProt P06239); experiment: Inhibition of LCK at 1 uM by KINOMEscan binding assay
# Tyrosine-protein kinase Lck (Homo sapiens), sequence (P06239 2-509 limits assumed): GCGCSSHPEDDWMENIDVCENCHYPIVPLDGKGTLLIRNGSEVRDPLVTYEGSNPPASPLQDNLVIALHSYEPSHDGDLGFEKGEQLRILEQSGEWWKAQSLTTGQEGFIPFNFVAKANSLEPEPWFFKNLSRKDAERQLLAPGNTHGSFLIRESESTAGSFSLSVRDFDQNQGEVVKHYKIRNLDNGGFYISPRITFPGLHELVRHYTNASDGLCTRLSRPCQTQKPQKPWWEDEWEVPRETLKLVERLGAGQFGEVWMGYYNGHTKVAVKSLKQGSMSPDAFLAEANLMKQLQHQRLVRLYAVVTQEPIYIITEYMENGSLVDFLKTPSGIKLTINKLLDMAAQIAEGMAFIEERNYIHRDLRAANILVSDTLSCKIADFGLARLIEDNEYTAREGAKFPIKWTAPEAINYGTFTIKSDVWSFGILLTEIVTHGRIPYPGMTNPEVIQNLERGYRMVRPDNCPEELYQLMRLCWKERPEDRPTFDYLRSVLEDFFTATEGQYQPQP
# [18] = target: High affinity nerve growth factor receptor (Homo sapiens) (UniProt P04629); experiment: Inhibition of TRK at 1 uM by KINOMEscan binding assay
# High affinity nerve growth factor receptor (Homo sapiens), sequence (P04629 33-796 limits assumed): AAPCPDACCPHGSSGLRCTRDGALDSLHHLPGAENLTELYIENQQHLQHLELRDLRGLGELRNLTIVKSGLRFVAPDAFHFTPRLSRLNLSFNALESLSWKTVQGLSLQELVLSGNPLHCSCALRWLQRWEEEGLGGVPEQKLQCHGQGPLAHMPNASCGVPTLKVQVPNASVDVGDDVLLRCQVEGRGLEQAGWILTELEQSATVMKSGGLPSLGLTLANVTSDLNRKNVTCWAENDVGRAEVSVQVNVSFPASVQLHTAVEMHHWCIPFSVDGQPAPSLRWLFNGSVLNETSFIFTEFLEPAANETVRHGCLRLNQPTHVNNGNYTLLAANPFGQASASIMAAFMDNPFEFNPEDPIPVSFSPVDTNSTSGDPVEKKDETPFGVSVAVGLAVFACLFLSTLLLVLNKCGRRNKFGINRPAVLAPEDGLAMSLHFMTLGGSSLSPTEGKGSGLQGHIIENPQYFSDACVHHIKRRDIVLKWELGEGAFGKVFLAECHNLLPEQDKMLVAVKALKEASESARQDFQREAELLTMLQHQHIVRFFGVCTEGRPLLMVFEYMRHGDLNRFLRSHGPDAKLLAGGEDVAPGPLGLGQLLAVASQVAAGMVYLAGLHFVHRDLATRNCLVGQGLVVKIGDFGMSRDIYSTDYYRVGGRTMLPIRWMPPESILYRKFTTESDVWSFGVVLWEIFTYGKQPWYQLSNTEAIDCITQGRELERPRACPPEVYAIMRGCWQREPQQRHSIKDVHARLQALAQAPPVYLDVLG
# [19] = target: T2, Aurora kinase A (Homo sapiens, UniProt O14965); experiment: Inhibition of recombinant aurora A
# T2 sequence (O14965 whole entry): T1 sequence (whole entry)
# [20] = target: Aurora kinase B (Homo sapiens, UniProt Q96GD4); experiment: Inhibition of recombinant aurora B
# [21] = system: HeLa; experiment: Antiproliferative activity against human HeLa cells after 72 hrs by cell titer 96 assay; format: functional, cell-based
# [22] = system: HCT-116; experiment: Cell cycle arrest in human HCT116 cells assessed as increase of tetraploid 4N DNA at 4 uM after 24 hrs by flow cytometry; format: functional, cell-based
# Procedure, shortened: (§1)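 HCT-116 cells exposed to 4 μM for 24 h, then trypsinized, PBS-washed, fixed in ice-cold 70% ethanol at -20 °C overnight. Cells were washed twice in PBS and stained 30 min in PBS with 2 μg/mL RNase A and 5 μg/mL propidium iodide. DNA content was read by flow cytometry to score 4 N and ≥8 N populations.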
# [23] = system: HCT-116; experiment: Cell cycle arrest in human HCT116 cells assessed as increase of multinucleated octoploid 8 N DNA at 4 uM after 24 hrs by flow cytometry; format: functional, cell-based; procedure, shortened: as §1
# [24] = target: Vascular endothelial growth factor receptor 2 (Homo sapiens, UniProt P35968); experiment: Inhibition of VEGFR2 by radiometric method
# [25] = target: Receptor-type tyrosine-protein kinase FLT3 (Homo sapiens, UniProt P36888); experiment: Inhibition of FLT3 by radiometric method
SMILES,IC50 [2] [µM],inhibition [3],inhibition [5] [%],inhibition [6] [%],inhibition [7] [%],inhibition [8] [%],inhibition [9] [%],inhibition [10] [%],inhibition [11] [%],inhibition [12] [%],inhibition [13] [%],inhibition [14] [%],inhibition [15] [%],inhibition [16] [%],residual activity [17] [%],residual activity [18] [%],also measured
CCOC(=O)CCc1c(/C=C2\C(=O)Nc3ccc(NS(=O)(=O)c4ccccc4)cc32)[nH]c2c1C(=O)CCC2,3.23,Active,80,71,10,17,5,77,24,4,1,9,34,24,< 10,< 10,IC50 [1]: 1.02 µM; inhibition [4]: 31%
CN(C)CCCc1c(/C=C2\C(=O)Nc3ccc(NS(=O)(=O)c4ccccc4)cc32)[nH]c2c1C(=O)CCC2,2.97,Active,85,46,58,56,4,41,6,11,-2,25,56,11,< 10,< 10,IC50 [19]: 2.19 µM; IC50 [20]: 0.235 µM; IC50 [21]: 7.8 µM; Activity [22]: Active; Activity [23]: Active; IC50 [24]: < 1 µM; IC50 [25]: < 1 µM
